Data: ChEMBL document CHEMBL5055645 (J Med Chem, 2021)
Activity calls are given as the source filed them. The calls are words filed in the database; no cut-off is given here.

Assays:
Mus musculus [1] = assay: Hyperglycemic effect in C57BL/6J mouse assessed as increase in blood glucose level at 50 microg/kg, iv measured measured after 30 mins by intraperitoneal insulin tolerance test; type: functional, organism-based; details: dose 50.0 µg/kg
How it was run: (§1)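 Female C57BL/6J mice, 8 weeks old, 20–30 g, 5 per group. After a 3 h fast they received insulin 0.75 IU/kg, then a single i.v. dose of peptide (50 or 500 μg/kg) or saline. Blood glucose read by glucometer at 15, 30 and 60 min after injection.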

Mus musculus [2] = assay: Hyperglycemic effect in C57BL/6J mouse assessed as increase in blood glucose level at 500 microg/kg, iv measured measured after 30 mins by intraperitoneal insulin tolerance test; type: functional, organism-based; details: dose 500.0 µg/kg; how it was run: as §1
Mus musculus [3] = assay: Hyperglycemic effect in C57BL/6J mouse assessed as increase in blood glucose level at 50 microg/kg, iv measured measured up to 60 mins by intraperitoneal insulin tolerance test; type: functional, organism-based; details: dose 50.0 µg/kg
How it was run: (§2)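 Wild-type 8-week-old female mice weighing 20–30 g, 7 groups of 5. Mice fasted 3 h, then given insulin (0.75 IU/kg). […] Blood glucose read with a glucometer at 15, 30 and 60 min post-injection.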

Mus musculus [4] = assay: Hyperglycemic effect in C57BL/6J mouse assessed as increase in blood glucose level at 500 microg/kg, iv measured measured up to 60 mins by intraperitoneal insulin tolerance test; type: functional, organism-based; details: dose 500.0 µg/kg; how it was run: as §2
[5] = Stability in human serum assessed as compound degradation measured at 2 mg/ml after 24 hrs at 37C by RP-HPLC analysis; type: ADME, cell-free
How it was run: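 Peptide at 2 mg/mL final in 25% (v/v) pooled human male AB serum, incubated at 37 °C for 24 h. Samples quenched with equal volume acetonitrile on ice for 20 min and centrifuged at 4 °C. Supernatant diluted to 0.1 mg/mL and run on RP-HPLC. Intact peptide estimated from peak area at 215 nm.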

[6] = In vivo stability in C57BL/6J mouse serum assessed as compound degradation measured at 5 mg/kg, iv after 15 mins by LC/MS/MS analysis; type: ADME, organism-based; details: 0.25 h
How it was run: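 Mice (C57BL/6J, 8 weeks old, 20–30 g), 4 male and 4 female per group, given one i.v. dose of 5 mg/kg. Submandibular blood drawn into EDTA tubes at 15 min, 30 min, 1, 2, 4, 8 and 24 h. Plasma protein precipitated with 9:1 acetonitrile/acetic acid on ice, centrifuged, and the supernatant analysed by LC/MS/MS.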

Sequence | Activity (Mus musculus [1]) | Activity (Mus musculus [2]) | Activity (Mus musculus [3]) | Activity (Mus musculus [4]) | Drug degradation [5] [%] | Stability [6]
GLUCAGON [listing 1 of 2 here] | Active | Active | Active | Active | – | –
GLUCAGON [listing 2 of 2 here] | – | – | – | – | > 85 | Unstable
